One may read the inhibition as the drop in the measured response relative to a control, in per cent.

Data on one compound can be found in PubChem BioAssay AID1793 (Vanderbilt High Throughput Screening Facility, 2009).

Holding throughout (test): radioligand displacement at GPCRs, ion channels – biochemical, MDS panel, antagonist ancillary profile, selectivity assay for Cl- transport modulator project, profiling panel (AID 1793)
Background: Displacement assays read how much labelled ligand stays bound in the presence of the test substance.

Assay [1] concerns the target Voltage-dependent L-type calcium channel subunit alpha-1C (Rattus norvegicus) (UniProt P22002). Particulars: MDS Pharma radioligand binding panel, % inhibition; measured here: L-type Ca channel BTZ rat; at 10 µM; stronger effect = higher value. Summed up:
(§1)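 test system = off-target panel spanning GPCRs, ion channels plus transporters | doses = lead compound at one single concentration, 10 µM | read-out basis = off-target activity per panel target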

Assay [2] deals with Androgen receptor (Rattus norvegicus) (UniProt P15207). The conditions noted are these: MDS Pharma radioligand binding panel, % inhibition; measured here: Androgen receptor rat; at 10 µM; stronger effect = higher value. The gist of the method:
as §1

Assay [3] concerns the target Adenosine receptor A2a (Homo sapiens) (UniProt P29274). The conditions noted are these: MDS Pharma radioligand binding panel, % inhibition; measured here: Adenosine A2 human; at 10 µM; stronger effect = higher value. Summed up:
as §1

Assay [4] addresses Adenosine receptor A3 (Homo sapiens) (UniProt P0DMS8). Particulars: MDS Pharma radioligand binding panel, % inhibition; measured here: Adenosine A3 human; at 10 µM; stronger effect = higher value. Summed up: as §1
Assay [5] concerns the target Beta-1 adrenergic receptor (Homo sapiens) (UniProt P08588). The conditions noted are these: MDS Pharma radioligand binding panel, % inhibition; measured here: Adrenergic b1 human; at 10 µM; stronger effect = higher value. The gist of the method: as §1
Assay [6] addresses B1 bradykinin receptor (Homo sapiens) (UniProt P46663). Particulars: MDS Pharma radioligand binding panel, % inhibition; measured here: Bradykinin B1 human; at 10 µM; stronger effect = higher value. The gist of the method: as §1
In assay [7] the target is Alpha-1D adrenergic receptor (Homo sapiens) (UniProt P25100). Particulars: MDS Pharma radioligand binding panel, % inhibition; measured here: Adrenergic a1D human; at 10 µM; stronger effect = higher value. The gist of the method: as §1
The target of assay [8] is Alpha-1B adrenergic receptor (Rattus norvegicus) (UniProt P15823). Particulars: MDS Pharma radioligand binding panel, % inhibition; measured here: Adrenergic a1B rat; at 10 µM; stronger effect = higher value. Summed up:
as §1

Assay [9] has as its target Alpha-1A adrenergic receptor (Rattus norvegicus) (UniProt P43140). The conditions noted are these: MDS Pharma radioligand binding panel, % inhibition; measured here: Adrenergic a1A rat; at 10 µM; stronger effect = higher value. The gist of the method: as §1
In assay [10] the target is Alpha-2A adrenergic receptor (Homo sapiens) (UniProt P08913). Particulars: MDS Pharma radioligand binding panel, % inhibition; measured here: Adrenergic a2A human; at 10 µM; stronger effect = higher value. Summed up: as §1
For assay [11], the target named is Beta-2 adrenergic receptor (Homo sapiens) (UniProt P07550). Particulars: MDS Pharma radioligand binding panel, % inhibition; measured here: Adrenergic b2 human; at 10 µM; stronger effect = higher value. The gist of the method: as §1
Assay [12] concerns the target Adenosine receptor A1 (Homo sapiens) (UniProt P30542). The conditions noted are these: MDS Pharma radioligand binding panel, % inhibition; at 10 µM; stronger effect = higher value. Summed up: as §1
In assay [13] the target is B2 bradykinin receptor (Homo sapiens) (UniProt P30411). Particulars: MDS Pharma radioligand binding panel, % inhibition; measured here: Bradykinin B2 human; at 10 µM; stronger effect = higher value. Summed up:
as §1

Sequence of Beta-1 adrenergic receptor (Homo sapiens) (P08588 whole entry, looked up): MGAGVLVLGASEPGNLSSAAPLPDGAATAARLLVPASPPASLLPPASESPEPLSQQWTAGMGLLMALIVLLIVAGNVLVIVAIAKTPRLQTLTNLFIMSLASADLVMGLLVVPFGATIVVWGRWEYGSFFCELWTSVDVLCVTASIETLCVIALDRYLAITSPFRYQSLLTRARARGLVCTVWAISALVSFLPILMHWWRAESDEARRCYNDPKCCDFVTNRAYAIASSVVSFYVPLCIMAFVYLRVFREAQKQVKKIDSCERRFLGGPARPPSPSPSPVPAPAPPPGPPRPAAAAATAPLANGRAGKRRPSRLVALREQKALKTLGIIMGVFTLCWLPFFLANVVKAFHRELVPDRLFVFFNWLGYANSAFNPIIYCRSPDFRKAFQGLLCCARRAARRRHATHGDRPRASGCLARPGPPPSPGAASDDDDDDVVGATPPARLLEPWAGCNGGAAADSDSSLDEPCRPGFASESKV
Sequence of B2 bradykinin receptor (Homo sapiens) (P30411 whole entry, looked up): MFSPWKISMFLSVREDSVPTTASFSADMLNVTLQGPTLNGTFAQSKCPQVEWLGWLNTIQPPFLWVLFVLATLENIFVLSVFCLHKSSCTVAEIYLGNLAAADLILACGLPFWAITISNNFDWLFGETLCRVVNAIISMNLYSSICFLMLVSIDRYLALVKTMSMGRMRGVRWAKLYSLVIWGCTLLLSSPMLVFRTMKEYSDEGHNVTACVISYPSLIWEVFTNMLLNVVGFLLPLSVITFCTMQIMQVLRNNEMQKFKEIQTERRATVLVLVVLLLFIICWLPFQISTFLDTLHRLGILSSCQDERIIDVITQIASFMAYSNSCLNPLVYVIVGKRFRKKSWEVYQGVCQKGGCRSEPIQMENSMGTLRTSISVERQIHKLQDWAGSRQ
Sequence of Adenosine receptor A2a (Homo sapiens) (P29274 whole entry, looked up): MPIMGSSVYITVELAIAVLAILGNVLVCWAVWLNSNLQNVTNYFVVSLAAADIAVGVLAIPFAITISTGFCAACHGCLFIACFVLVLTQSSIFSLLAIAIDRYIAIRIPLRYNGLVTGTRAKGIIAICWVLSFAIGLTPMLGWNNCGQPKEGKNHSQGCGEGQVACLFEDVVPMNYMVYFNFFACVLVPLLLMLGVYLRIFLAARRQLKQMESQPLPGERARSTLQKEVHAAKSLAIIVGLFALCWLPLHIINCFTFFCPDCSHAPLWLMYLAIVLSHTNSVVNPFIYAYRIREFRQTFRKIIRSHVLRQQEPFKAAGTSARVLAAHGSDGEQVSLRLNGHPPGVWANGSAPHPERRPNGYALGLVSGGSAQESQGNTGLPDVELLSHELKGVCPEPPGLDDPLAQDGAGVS
Sequence of Alpha-2A adrenergic receptor (Homo sapiens) (P08913 whole entry, looked up): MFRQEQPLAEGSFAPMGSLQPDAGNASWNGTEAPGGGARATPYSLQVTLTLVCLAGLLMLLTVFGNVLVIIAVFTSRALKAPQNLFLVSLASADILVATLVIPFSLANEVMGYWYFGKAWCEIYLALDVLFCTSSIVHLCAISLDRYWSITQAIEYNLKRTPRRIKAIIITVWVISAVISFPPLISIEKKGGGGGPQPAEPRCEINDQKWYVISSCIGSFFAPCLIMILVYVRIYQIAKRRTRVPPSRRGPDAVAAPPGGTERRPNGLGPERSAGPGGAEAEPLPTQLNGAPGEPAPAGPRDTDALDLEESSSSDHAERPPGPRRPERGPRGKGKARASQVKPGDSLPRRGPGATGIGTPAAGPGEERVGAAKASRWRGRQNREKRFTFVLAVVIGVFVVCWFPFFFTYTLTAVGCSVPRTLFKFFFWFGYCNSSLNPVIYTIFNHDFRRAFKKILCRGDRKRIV
Sequence of Alpha-1D adrenergic receptor (Homo sapiens) (P25100 whole entry, looked up): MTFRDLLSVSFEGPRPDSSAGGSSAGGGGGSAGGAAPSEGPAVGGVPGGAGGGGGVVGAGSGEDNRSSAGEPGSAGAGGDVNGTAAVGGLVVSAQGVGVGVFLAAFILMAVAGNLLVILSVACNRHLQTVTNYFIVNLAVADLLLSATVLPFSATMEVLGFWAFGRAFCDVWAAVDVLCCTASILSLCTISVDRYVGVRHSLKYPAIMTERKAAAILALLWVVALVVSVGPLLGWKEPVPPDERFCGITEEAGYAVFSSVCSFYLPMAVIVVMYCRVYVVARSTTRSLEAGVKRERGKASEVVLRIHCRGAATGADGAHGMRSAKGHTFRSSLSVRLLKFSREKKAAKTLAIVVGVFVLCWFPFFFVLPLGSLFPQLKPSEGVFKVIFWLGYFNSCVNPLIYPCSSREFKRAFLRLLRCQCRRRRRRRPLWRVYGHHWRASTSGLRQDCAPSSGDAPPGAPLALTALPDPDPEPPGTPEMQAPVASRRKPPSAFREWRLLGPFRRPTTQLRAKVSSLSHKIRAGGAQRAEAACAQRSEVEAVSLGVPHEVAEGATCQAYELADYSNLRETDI
Sequence of Voltage-dependent L-type calcium channel subunit alpha-1C (Rattus norvegicus) (P22002 whole entry, looked up): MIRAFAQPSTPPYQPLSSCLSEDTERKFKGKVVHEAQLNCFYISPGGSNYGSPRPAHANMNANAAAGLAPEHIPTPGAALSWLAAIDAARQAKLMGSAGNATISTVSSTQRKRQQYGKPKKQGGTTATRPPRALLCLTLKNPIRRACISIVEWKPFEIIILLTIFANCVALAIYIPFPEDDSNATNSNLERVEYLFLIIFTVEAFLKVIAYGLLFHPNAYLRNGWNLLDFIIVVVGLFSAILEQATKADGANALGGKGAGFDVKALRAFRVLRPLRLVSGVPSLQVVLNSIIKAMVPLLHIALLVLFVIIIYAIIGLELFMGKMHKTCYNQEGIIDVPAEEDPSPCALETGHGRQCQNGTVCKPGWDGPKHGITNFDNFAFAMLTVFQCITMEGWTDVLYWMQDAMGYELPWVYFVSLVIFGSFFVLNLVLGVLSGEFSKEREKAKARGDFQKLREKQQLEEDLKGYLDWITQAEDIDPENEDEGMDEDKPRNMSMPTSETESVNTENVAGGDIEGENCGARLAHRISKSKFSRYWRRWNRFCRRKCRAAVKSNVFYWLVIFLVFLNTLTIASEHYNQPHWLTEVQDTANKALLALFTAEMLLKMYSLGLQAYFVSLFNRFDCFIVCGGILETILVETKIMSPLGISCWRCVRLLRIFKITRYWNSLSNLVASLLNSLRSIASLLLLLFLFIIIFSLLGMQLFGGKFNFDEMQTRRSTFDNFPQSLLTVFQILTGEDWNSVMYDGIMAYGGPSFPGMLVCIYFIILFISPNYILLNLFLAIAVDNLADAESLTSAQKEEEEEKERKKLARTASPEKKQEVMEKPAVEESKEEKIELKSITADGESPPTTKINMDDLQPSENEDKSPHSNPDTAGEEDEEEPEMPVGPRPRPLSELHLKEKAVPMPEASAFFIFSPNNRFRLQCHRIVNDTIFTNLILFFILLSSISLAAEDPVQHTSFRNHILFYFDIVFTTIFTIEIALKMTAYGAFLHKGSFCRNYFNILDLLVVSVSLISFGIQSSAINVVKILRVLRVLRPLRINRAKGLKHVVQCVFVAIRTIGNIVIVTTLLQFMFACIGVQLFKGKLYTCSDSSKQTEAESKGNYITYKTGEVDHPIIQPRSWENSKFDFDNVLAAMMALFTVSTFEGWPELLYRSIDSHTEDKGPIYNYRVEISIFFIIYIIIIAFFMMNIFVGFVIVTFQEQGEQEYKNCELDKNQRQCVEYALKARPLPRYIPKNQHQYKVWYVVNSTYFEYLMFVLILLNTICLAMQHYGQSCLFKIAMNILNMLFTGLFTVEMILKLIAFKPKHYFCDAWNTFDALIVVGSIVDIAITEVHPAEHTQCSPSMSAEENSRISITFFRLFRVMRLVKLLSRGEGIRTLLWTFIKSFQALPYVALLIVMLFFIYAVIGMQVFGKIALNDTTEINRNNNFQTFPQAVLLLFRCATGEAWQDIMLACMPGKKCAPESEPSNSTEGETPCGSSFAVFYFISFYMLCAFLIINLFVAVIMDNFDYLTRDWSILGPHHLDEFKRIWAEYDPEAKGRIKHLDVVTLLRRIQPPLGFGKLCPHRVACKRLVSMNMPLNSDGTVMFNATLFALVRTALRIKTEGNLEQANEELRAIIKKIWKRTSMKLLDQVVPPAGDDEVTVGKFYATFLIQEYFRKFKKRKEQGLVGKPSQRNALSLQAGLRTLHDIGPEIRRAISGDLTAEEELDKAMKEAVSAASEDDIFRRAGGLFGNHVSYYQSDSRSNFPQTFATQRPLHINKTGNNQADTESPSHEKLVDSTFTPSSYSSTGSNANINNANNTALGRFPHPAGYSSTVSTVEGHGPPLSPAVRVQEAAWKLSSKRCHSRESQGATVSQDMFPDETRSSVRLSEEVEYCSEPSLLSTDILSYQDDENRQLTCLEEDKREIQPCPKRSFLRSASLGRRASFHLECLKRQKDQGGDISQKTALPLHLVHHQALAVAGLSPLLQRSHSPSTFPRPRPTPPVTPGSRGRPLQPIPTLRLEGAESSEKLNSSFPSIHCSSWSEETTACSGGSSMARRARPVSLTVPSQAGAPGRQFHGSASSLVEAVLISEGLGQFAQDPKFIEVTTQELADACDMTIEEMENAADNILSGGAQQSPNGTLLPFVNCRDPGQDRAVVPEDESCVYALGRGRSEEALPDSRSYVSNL
Sequence of B1 bradykinin receptor (Homo sapiens) (P46663 whole entry, looked up): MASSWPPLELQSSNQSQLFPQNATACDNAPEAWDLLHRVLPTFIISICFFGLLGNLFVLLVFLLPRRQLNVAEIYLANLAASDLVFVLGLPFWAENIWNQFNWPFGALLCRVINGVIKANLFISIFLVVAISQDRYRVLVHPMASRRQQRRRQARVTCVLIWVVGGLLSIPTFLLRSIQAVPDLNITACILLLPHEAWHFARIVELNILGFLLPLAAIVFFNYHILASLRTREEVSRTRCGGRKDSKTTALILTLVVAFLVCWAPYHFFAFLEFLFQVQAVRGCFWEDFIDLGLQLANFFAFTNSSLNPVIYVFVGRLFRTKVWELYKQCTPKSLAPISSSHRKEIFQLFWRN

`Cc1csc(N(C)C(=O)CSc2ccc(-c3ccccc3)nn2)n1`: the inhibition in assay [1] was 10%; in assay [2] it was 4%; in [3], 38%; in assay [4] it was 38%; in [5], 10%; in assay [6], 6%. Further, the inhibition in [7] was 16%; in assay [8], 3%; in assay [9], 33%; in assay [10], -7%; in assay [11] it was 9%; in assay [12], 31%. Further, the inhibition in assay [13] came to 2%.
